Reference: ChEMBL document CHEMBL5038594, “Structural Fine-Tuning of Desmuramylpeptide NOD2 Agonists Defines Their In Vivo Adjuvant Activity” (J Med Chem, 2021)
Active and inactive are the calls of the source. The calls are words filed in the database; no cut-off is given here.

Tests used:
K562 [1] = experiment: Cytotoxicity against human K562 cells cocultured with human PBMC cells assessed as inhibition of cell proliferation at 100 nM incubated with PBMC cells for 18 hrs followed by co-incubation with K562 cells for 4 hrs by SYTOX blue staining based flow cytometric analysis; format: functional
In short: (§1)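 Effector cells are freshly Ficoll-isolated human PBMCs, 4 × 10^5 per well, pretreated 18 h with compound or 0.1% DMSO. CFSE-labelled K562 or MEC1 targets, 1 × 10^4 per well, are then added at 40:1 effector:target ratio and co-incubated 4 h at 37 °C. Dead targets are CFSE+/Sytox blue+ by flow cytometry. Results are relative to vehicle. Duplicates; three (MEC1) or four (K562) independent experiments. One-way ANOVA with Dunnett.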

MEC1 = experiment: Cytotoxicity against human MEC-1 cells cocultured with human PBMC cells assessed as inhibition of cell proliferation at 1 uM incubated with PBMC cells for 18 hrs followed by co-incubation with MEC-1 cells for 4 hrs by SYTOX blue staining based flow cytometric analysis; format: functional; in short: as §1
K562 [2] = experiment: Cytotoxicity against human K562 cells cocultured with human PBMC cells assessed as inhibition of cell proliferation at 1 uM incubated with PBMC cells for 18 hrs followed by co-incubation with K562 cells for 4 hrs by SYTOX blue staining based flow cytometric analysis; format: functional; in short: as §1
PBMC [3] = experiment: Immunostimulatory activity in human PBMC cells assessed as increase in IL-6 production at 2 uM incubated for 18 hrs by flow cytometry analysis; format: functional, cell-based
In short: (§2)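 Human PBMCs from healthy donors, 1 × 10^6 cells/mL in RPMI 1640 with 10% FBS, treated with 2 μM compound or 0.1% DMSO, without or with LPS 10 ng/mL, for 18 h at 37 °C. Supernatant cytokines quantified by cytometric bead array (human inflammatory panel) on a flow cytometer against recombinant standards. Four independent donors. Repeated-measures one-way ANOVA with Dunnett.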

PBMC [4] = experiment: Immunostimulatory activity in human PBMC cells assessed as increase in TNF-alpha production at 2 uM incubated for 18 hrs by flow cytometry analysis; format: functional, cell-based; in short: as §2
PBMC [5] = experiment: Immunostimulatory activity in human PBMC cells assessed as increase in LPS-induced IL-1beta production at 2 uM incubated for 18 hrs by flow cytometry analysis; format: functional, cell-based; in short: as §2
K562 [6] = experiment: Cytotoxicity against human K562 cells cocultured with human PBMC cells assessed as inhibition of cell proliferation at 10 uM incubated with PBMC cells for 18 hrs followed by co-incubation with K562 cells for 4 hrs by SYTOX blue staining based flow cytometric analysis; format: functional; in short: as §1
BMDC = experiment: Induction of mouse BMDC-mediated ovalbumin specific CD4+ T cell activation assessed as increase in CD25 expression at 10 uM incubated for 72 hrs by CFSE staining based flow cytometric analysis; format: functional
In short: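 BMDCs from C57BL/6 mouse tibia (7 days in GM-CSF 20 ng/mL, >90% CD11c+) pulsed 18 h with compound (1 or 10 μM) plus ovalbumin 50 μg/mL, then washed. They were cocultured 72 h with CFSE-labelled naive OT-II CD4+ T cells. CD25+/CFSE-low fraction of live Thy1.2+CD4+ cells read by flow cytometry; supernatant cytokines also measured. Duplicates of two independent experiments.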

Mus musculus = experiment: Immuno-adjuvant activity in NIH/OlaHsd mouse assessed as increase in ovalbumin specific […] associated IgG2a production in sera at 0.15 micromol administered subcutaneously on day 1 and as booster dose on day 21 and 28 with ovalbumin loaded liposomes by ELISA; format: functional, organism-based; conditions: dose 0.15 µmol, time 28.0 day
In short: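 Groups of 5 female NIH/OlaHsd mice, 2.0–2.5 months old, immunized with ovalbumin-loaded liposomes (10 μg ovalbumin per dose) containing 0.15 μmol adjuvant per dose. Liposomes were neutral (PC–cholesterol 7:5), anionic (PC–cholesterol–dicetylphosphate 7:5:1) or mannosylated (PC–cholesterol–mannose-PEG-PA 7:5:0.5). Serum ovalbumin-specific IgG, IgG1 and IgG2a measured 1 week after the second booster. Mean ± SEM.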

[7] = Cytotoxicity against HEK-Blue hNOD2 cells assessed as reduction in metabolic activity at 20 uM incubated for 18 hrs by MTS assay; format: toxicity, cell-based; conditions: human, hek-blue hnod2, 18 h
In short: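 HEK-Blue NOD2 cells, 40 000 per well, exposed to 20 μM compound or 0.1% DMSO for 18 h at 37 °C, 5% CO2. Metabolic activity measured by MTS (CellTiter 96 AQueous One) reagent. Duplicates, two independent biological replicates.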

[8] = target: T1, Nucleotide-binding oligomerization domain-containing protein 1 (Homo sapiens) (UniProt Q9Y239); experiment: Agonist activity at NOD1 in HEK-Blue hNOD2 cells assessed as increase in NFkappaB transactivation-mediated SEAP activity measured after 18 hrs by spectrophotometric method; format: cell-based; conditions: HEK-Blue hNOD1, in the assay text read “HEK-Blue hNOD1 cells” for “HEK-Blue hNOD2 cells”
T1 sequence (whole entry): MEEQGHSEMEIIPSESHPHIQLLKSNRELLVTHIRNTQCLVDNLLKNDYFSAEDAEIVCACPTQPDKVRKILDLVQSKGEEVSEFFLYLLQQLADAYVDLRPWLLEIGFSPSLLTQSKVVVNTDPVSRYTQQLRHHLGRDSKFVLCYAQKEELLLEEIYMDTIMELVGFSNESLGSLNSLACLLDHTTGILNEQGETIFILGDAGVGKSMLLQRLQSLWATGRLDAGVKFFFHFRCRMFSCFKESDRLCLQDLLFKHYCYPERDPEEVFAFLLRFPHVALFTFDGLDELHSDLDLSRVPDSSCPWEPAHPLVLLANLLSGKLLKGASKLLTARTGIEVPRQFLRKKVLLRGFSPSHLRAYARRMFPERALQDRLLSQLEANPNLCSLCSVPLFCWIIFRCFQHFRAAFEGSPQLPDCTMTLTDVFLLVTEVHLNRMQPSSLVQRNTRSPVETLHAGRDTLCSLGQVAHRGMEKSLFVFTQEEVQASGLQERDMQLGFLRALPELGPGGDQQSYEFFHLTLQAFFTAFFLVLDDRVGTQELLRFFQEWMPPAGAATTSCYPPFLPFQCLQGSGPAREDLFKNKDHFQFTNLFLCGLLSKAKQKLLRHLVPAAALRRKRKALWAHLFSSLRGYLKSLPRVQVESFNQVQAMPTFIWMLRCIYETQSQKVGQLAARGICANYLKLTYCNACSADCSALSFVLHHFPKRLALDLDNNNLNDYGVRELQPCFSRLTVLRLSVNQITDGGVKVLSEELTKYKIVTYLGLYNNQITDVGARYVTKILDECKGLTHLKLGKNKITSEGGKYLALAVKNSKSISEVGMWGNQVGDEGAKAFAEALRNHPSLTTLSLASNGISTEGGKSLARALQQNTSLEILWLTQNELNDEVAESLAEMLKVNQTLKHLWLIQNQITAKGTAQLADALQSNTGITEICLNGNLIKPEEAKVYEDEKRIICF
In short: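 Counter-screen in HEK-Blue NOD1 cells (HEK293 stably expressing human NOD1 plus an NF-κB-inducible SEAP reporter), seeded at 2.5 × 10^5 cells/mL in HEK-Blue detection medium. Compounds at 2 μM versus 0.1% DMSO vehicle, 18 h at 37 °C, 5% CO2. SEAP read as absorbance at 630 nm. Duplicates, at least two independent experiments.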

Activity [8]: inactive
Compound: CCCCCCCCCCCCCCCCCC(=O)Oc1ccc(/C=C/C(=O)NCC(=O)N[C@H](C(=O)N[C@H](CCC(=O)OCC)C(=O)OCC)C(C)C)cc1OC
Activity (K562 [1]): inactive
Activity (MEC1): inactive
Activity (K562 [2]): Active
Activity (PBMC [3]): inactive
Activity (PBMC [4]): inactive
Activity (PBMC [5]): Active
Activity (K562 [6]): Active
Activity (BMDC): Active
Activity (Mus musculus): Active
Activity [7]: Non-Toxic
